# The source made the active and inactive calls. The rule behind the calls is not given here.
# Tests used:
# Pseudomonas aeruginosa [1] = experiment: Antibacterial activity against multidrug-resistant/tobramycin-susceptible Pseudomonas aeruginosa isolate 86052; type: functional
# Staphylococcus aureus = experiment: Antibacterial activity against Staphylococcus aureus ATCC 29213 after 24 hrs by microtitre broth dilution method; type: functional; conditions: ATCC 29213, 24 h
# Enterococcus faecalis = experiment: Antibacterial activity against Enterococcus faecalis ATCC 29212 after 24 hrs by microtitre broth dilution method; type: functional; conditions: ATCC 29212, 24 h
# Streptococcus pneumoniae = experiment: Antibacterial activity against Streptococcus pneumoniae ATCC 49619 after 24 hrs by microtitre broth dilution method; type: functional; conditions: ATCC 49619, 24 h
# Escherichia coli [2] = experiment: Antibacterial activity against gentamicin-resistant Escherichia coli isolate CAN-ICU 61714 after 24 hrs by microtitre broth dilution method; type: functional; conditions: isolate CAN-ICU 61714, 24 h
# Escherichia coli [3] = experiment: Antibacterial activity against gentamicin/tobramycin/ciprofloxacin-resistant Escherichia coli isolate CANWARD-2011 97615 harboring AAC3-2A after 24 hrs by microtitre broth dilution method; type: functional; conditions: isolate CANWARD-2011 97615, 24 h
# Pseudomonas aeruginosa [4] = experiment: Antibacterial activity against gentamicin-resistant Pseudomonas aeruginosa isolate CAN-ICU 62308 after 24 hrs by microtitre broth dilution method; type: functional; conditions: isolate CAN-ICU 62308, 24 h
# Klebsiella pneumoniae = experiment: Antibacterial activity against Klebsiella pneumoniae ATCC 13883 after 24 hrs by microtitre broth dilution method; type: functional; conditions: ATCC 13883, 24 h
# Pseudomonas aeruginosa [5] = experiment: Antibacterial activity against multidrug/extremely drug-resistant/colistin-susceptible Pseudomonas aeruginosa isolate 101885; type: functional
# Pseudomonas aeruginosa [6] = experiment: Antibacterial activity against multidrug/extremely drug-resistant/colistin-susceptible Pseudomonas aeruginosa isolate 260-97103; type: functional
# Pseudomonas aeruginosa [7] = experiment: Antibacterial activity against multidrug/extremely drug-resistant/colistin-susceptible Pseudomonas aeruginosa isolate 262-101856; type: functional
# Pseudomonas aeruginosa [8] = experiment: Antibacterial activity against multidrug-resistant/tobramycin-susceptible Pseudomonas aeruginosa isolate 86067; type: functional
# Pseudomonas aeruginosa [9] = experiment: Antibacterial activity against multidrug-resistant/tobramycin-susceptible Pseudomonas aeruginosa isolate 86079; type: functional
# Pseudomonas aeruginosa [10] = experiment: Antibacterial activity against multidrug-resistant/tobramycin-susceptible Pseudomonas aeruginosa isolate 108590; type: functional
# Pseudomonas aeruginosa [11] = experiment: Antibacterial activity against multidrug-resistant/tobramycin-susceptible Pseudomonas aeruginosa isolate 83182; type: functional
# Pseudomonas aeruginosa [12] = experiment: Antibacterial activity against multidrug-resistant/tobramycin-susceptible Pseudomonas aeruginosa isolate 85322; type: functional
# Escherichia coli [13] = experiment: Antibacterial activity against fluoroquinolone resistant Escherichia coli isolate 85332 harboring beta-lactamase CTX-M-14/TEM-1; type: functional
# Escherichia coli [14] = experiment: Antibacterial activity against fluoroquinolone resistant Escherichia coli isolate 88273 harboring beta-lactamase CTX-M-15/TEM-1/OXA-1; type: functional
# Escherichia coli [15] = experiment: Antibacterial activity against fluoroquinolone resistant Escherichia coli isolate 92756 harboring beta-lactamase CTX-M-14/TEM-1; type: functional
# Escherichia coli [16] = experiment: Antibacterial activity against fluoroquinolone resistant Escherichia coli isolate 92969 harboring beta-lactamase CTX-M-15/OXA-1; type: functional
# Escherichia coli [17] = experiment: Antibacterial activity against fluoroquinolone resistant Escherichia coli isolate ECMH01 harboring beta-lactamase NDM-1; type: functional
# Acinetobacter baumannii [18] = experiment: Antibacterial activity against fluoroquinolone resistant Acinetobacter baumannii isolate ABO27; type: functional
# Acinetobacter baumannii [19] = experiment: Antibacterial activity against fluoroquinolone resistant Acinetobacter baumannii isolate ABO28; type: functional
# [20] = Cytotoxicity against human JIMT1 cells assessed as reduction in cell viability after 48 hrs by MTS assay; type: toxicity, cell-based, JIMT-1
# [21] = Toxicity in Galleria mellonella upto 96 hrs
# Outline: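 Tolerability test in Galleria mellonella larvae, injected with doses up to a maximum of 600 mg/kg.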
# Pseudomonas aeruginosa [22] = experiment: Antibacterial activity against extremely drug-resistant Pseudomonas aeruginosa isolate 104354 infected in Galleria mellonella assessed as larvae survival at 75 mg/kg administered as single dose measured after 96 hrs; type: functional; conditions: isolate 104354, 96 h
# Outline: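 Galleria mellonella larvae were infected with 10^6 CFU of XDR P. aeruginosa #104354, resistant to all antipseudomonal classes except colistin. A single injected drug dose was given 2 h post-infection: 50 mg/kg with survival read at 24 h, or 75 mg/kg with survival read at 96 h. Controls were infected untreated larvae and PBS-injected larvae. Two independent experiments of 15 larvae each (n = 30).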
# Pseudomonas aeruginosa [23] = experiment: Antibacterial activity against Pseudomonas aeruginosa PAO1 assessed as fractional inhibitory concentration index after 18 hrs in presence of rifampicin by checkerboard method; type: functional
# Outline: (§1)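 Checkerboard combinations of the hybrid with each partner antibiotic were tested against P. aeruginosa PAO1. Interaction is expressed as the fractional inhibitory concentration (FIC) index: ≤0.5 means synergy, 1–2 no interaction, ≥4 antagonism.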
# Pseudomonas aeruginosa [24] = experiment: Antibacterial activity against Pseudomonas aeruginosa PAO1 assessed as fractional inhibitory concentration index after 18 hrs in presence of meropenem by checkerboard method; type: functional; outline: as §1
# Pseudomonas aeruginosa [25] = experiment: Antibacterial activity against Pseudomonas aeruginosa PAO1 assessed as fractional inhibitory concentration index after 18 hrs in presence of colistin by checkerboard method; type: functional; outline: as §1
# Pseudomonas aeruginosa [26] = experiment: Potentiation of moxifloxacin induced antibacterial activity against pandrug-resistant Pseudomonas aeruginosa isolate 101243 assessed as moxifloxacin MIC at <= […] ug/ml (reference value: 8 ug/ml); type: functional
# Pseudomonas aeruginosa [27] = experiment: Antibacterial activity against multidrug/extremely drug-resistant/Pseudomonas aeruginosa isolate PA260-97103 in presence of <= 4 ug/ml of ciprofloxacin (reference value: 1 ug/ml); type: functional
# Pseudomonas aeruginosa [28] = experiment: Antibacterial activity against pandrug-resistant Pseudomonas aeruginosa isolate 101243 in presence of <= 4 ug/ml of ciprofloxacin (reference value: 8 ug/ml); type: functional
# Pseudomonas aeruginosa [29] = experiment: Antibacterial activity against pandrug-resistant Pseudomonas aeruginosa isolate 91433 in presence of <= 4 ug/ml of moxifloxacin (reference value: 8 ug/ml); type: functional
# Pseudomonas aeruginosa [30] = experiment: Antimicrobial activity against Pseudomonas aeruginosa PAO200; type: functional
# Outline: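 MIC (µg/mL) determined in PAO200, a PAO1-derived MexAB-OprM deletion strain used to assess efflux effects.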
# Pseudomonas aeruginosa [31] = experiment: Antimicrobial activity against Pseudomonas aeruginosa PAO750; type: functional
# Outline: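 MICs were measured in PAO1 and in PAO750. PAO750 is a PAO1 derivative lacking the MexAB-OprM, MexCD-OprJ, MexEF-OprN, MexJK and MexXY efflux pumps and the outer membrane protein OpmH.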
# Pseudomonas aeruginosa [32] = experiment: Induction of inner membrane permeabilization in Pseudomonas aeruginosa PAO1 assessed as accumulation of propidium iodide at 8 ug/ml after 3 to 4 hrs by fluorescence microscopy; type: functional
# Outline: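 PAO1 cells were treated with 8 µg/mL for 3 h at 37 °C, then stained with the membrane-impermeable nucleic-acid dye propidium iodide. Fluorescence microscopy and DIC imaging were compared against untreated cells.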
# [33] = Inhibition of circular DNA translation in Escherichia coli S30 extract after 60 mins by luciferase reporter gene assay
# Outline: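 Translation was run in an E. coli S30 extract with a luciferase read-out. Luminescence is expressed as a percentage of the no-antibiotic control, taken as 100%.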
# Pseudomonas aeruginosa [34] = experiment: Ratio of MIC for Pseudomonas aeruginosa PAO1 after 25 serial passages to MIC for Pseudomonas aeruginosa PAO1 prior to 25 serial passages; type: functional
# Outline: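 P. aeruginosa PAO1 exposed to sub-inhibitory (0.5 x MIC) drug over successive subcultures as a resistance-selection procedure. MIC compared after versus before passaging.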
structure (smiles),measurement,setting,value
COc1c(N2C[C@@H]3CCCN(CCCCCCCCCCCCO[C@@H]4[C@@H](O[C@H]5O[C@H](CO)[C@@H](O)[C@H](N)[C@H]5O)[C@H](N)C[C@H](N)[C@H]4O[C@H]4O[C@H](CN)[C@@H](O)C[C@H]4N)[C@@H]3C2)c(F)cc2c(=O)c(C(=O)O)cn(C3CC3)c12.Cl.Cl.Cl.Cl.Cl,MIC,Pseudomonas aeruginosa [1],2 µg/mL
same,MIC,Staphylococcus aureus,1 µg/mL
same,MIC,Enterococcus faecalis,4 µg/mL
same,MIC,Streptococcus pneumoniae,1 µg/mL
same,MIC,Escherichia coli [2],4 µg/mL
same,MIC,Escherichia coli [3],128 µg/mL
same,MIC,Pseudomonas aeruginosa [4],8 µg/mL
same,MIC,Klebsiella pneumoniae,1 µg/mL
same,MIC,Pseudomonas aeruginosa [5],8 µg/mL
same,MIC,Pseudomonas aeruginosa [6],1 µg/mL
same,MIC,Pseudomonas aeruginosa [7],4 µg/mL
same,MIC,Pseudomonas aeruginosa [8],4 µg/mL
same,MIC,Pseudomonas aeruginosa [9],4 µg/mL
same,MIC,Pseudomonas aeruginosa [10],2 µg/mL
same,MIC,Pseudomonas aeruginosa [11],8 µg/mL
same,MIC,Pseudomonas aeruginosa [12],8 µg/mL
same,MIC,Escherichia coli [13],≥ 64 µg/mL
same,MIC,Escherichia coli [14],≥ 64 µg/mL
same,MIC,Escherichia coli [15],≥ 64 µg/mL
same,MIC,Escherichia coli [16],≥ 64 µg/mL
same,MIC,Escherichia coli [17],≥ 64 µg/mL
same,MIC,Acinetobacter baumannii [18],8 to 64 µg/mL
same,MIC,Acinetobacter baumannii [19],8 to 64 µg/mL
same,CC50 at 48 h,[20],> 30 µM
same,MTD at 96 h,[21],600 mg/kg
same,survival at 75 mg/kg,Pseudomonas aeruginosa [22],20%
same,fractional inhibitory concentration index (FICI),Pseudomonas aeruginosa [23],0.15
same,fractional inhibitory concentration index (FICI),Pseudomonas aeruginosa [24],2
same,fractional inhibitory concentration index (FICI),Pseudomonas aeruginosa [25],0.37
same,MIC,Pseudomonas aeruginosa [26],0.06 µg/mL
same,MIC,Pseudomonas aeruginosa [27],< 0.25 µg/mL
same,MIC,Pseudomonas aeruginosa [28],< 1 µg/mL
same,MIC,Pseudomonas aeruginosa [29],< 1 µg/mL
same,MIC,Pseudomonas aeruginosa [30],4 µg/mL
same,MIC,Pseudomonas aeruginosa [31],0.5 µg/mL
same,Activity,Pseudomonas aeruginosa [32],Active
same,IC50,[33],4.7 µM
same,Ratio,Pseudomonas aeruginosa [34],2

# — ChEMBL document CHEMBL3856229, “Hybrid Antibiotic Overcomes Resistance in P. aeruginosa by Enhancing Outer Membrane Penetration and Reducing Efflux” (J Med Chem, 2016)
